Measurements from publication PMC5099076 (Journal of medicinal chemistry, 2015).

What was measured:
PDK1 = target: T1, PDK1 (Homo sapiens, UniProt O15530); format: biochemical; conditions: short peptide substrate, in vitro
T1 sequence (O15530 1-556): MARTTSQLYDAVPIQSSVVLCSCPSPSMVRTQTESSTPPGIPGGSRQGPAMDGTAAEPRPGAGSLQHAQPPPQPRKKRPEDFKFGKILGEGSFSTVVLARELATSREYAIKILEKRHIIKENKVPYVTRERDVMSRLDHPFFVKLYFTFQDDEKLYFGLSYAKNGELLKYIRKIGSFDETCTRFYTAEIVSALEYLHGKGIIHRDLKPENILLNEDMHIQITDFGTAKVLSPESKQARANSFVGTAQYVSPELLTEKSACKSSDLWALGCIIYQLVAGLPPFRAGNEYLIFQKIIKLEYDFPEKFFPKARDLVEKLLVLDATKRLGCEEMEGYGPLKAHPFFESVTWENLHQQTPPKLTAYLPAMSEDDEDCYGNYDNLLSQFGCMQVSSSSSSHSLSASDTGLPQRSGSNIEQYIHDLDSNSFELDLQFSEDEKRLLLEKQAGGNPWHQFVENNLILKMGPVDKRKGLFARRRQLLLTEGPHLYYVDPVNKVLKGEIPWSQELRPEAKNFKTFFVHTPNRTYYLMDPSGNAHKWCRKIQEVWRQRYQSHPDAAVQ

PIF pocket of PDK1 = target: T2, PIF pocket of PDK1 (Homo sapiens, UniProt O15530); assay: Fluorescence polarization; format: binding
T2 sequence (O15530 1-556): T1 sequence (O15530 1-556)

Dynamic light scattering = format: physicochemical; conditions: under assay conditions
Procedure, shortened: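 Concentrated DMSO stocks of test compound diluted in assay buffer to a final 3.2% DMSO. Light scattering read with a 55 mW laser at 826.6 nm, 100% laser power, detector at 90°. Single-point measurements reported.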

cruzain = assay: Cruzain assay; format: biochemical; conditions: unrelated enzyme, test for aggregation-based mechanism
Procedure, shortened: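 Test compound preincubated 5 min with 0.8 nM cruzain in 100 mM sodium acetate, pH 5.5, 5 mM DTT, with 0.01% Triton X-100 added where indicated. Reaction started with Z-FR-AMC; final 0.4 nM cruzain, 2.5 μM substrate, 0.5% DMSO. Fluorescence increase (ex 355/em 460 nm) recorded over 5 min. Run in duplicate; DMSO-only controls.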

Structure (SMILES) | Maximal stimulation of PDK1 activity (PDK1) | LE (ligand efficiency) (PIF pocket of PDK1; binding energy (ΔG, kcal/mol) per non-hydrogen atom) | Formation of colloidal aggregates (Dynamic light scattering) | Nonspecific inhibition of cruzain (cruzain) | Binding to PDK1 (in words) (PIF pocket of PDK1; FP competitive binding assay)
Cc1ccc(OCCSc2nc3ccccc3n2CC(=O)O)c(C)c1 [compound 1] | ~ 1.8 fold | 0.25 kcal/mol per non-hydrogen atom | Neither compound formed colloidal aggregates | nor did either compound nonspecifically inhibit | –
O=C(O)C/C(=C/c1cccc(C(F)(F)F)c1)c1nc2ccccc2o1 [compound 2] | – | – | – | – | negligible
O=P(O)(O)[C@H](NC[C@@H]1CCCc2ccccc21)c1ccc(F)cc1 [compound 3] | ~ 1.8 fold | – | Neither compound formed colloidal aggregates | nor did either compound nonspecifically inhibit | –
